Experimental data: ChEMBL document CHEMBL5385966, “Synthesis and biological evaluation of new naphthalimide-thiourea derivatives as potent antimicrobial agents active against multidrug-resistant Staphylococcus aureus and Mycobacterium tuberculosis” (RSC Med Chem, 2024)
Converted amounts (≈) assume the structure as drawn. The source made the active and inactive calls. The calls are words filed in the database; no cut-off is given here.

Experiments:
[1] = system: Staphylococcus aureus; assay: Antibacterial activity against Staphylococcus aureus ATCC 29213 assessed as bacterial growth inhibition incubated for 16 to 18 hrs by CLSI based antibiotic susceptibility testing method; format: functional; settings: time 16-18 hrs
Outline: (§1)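 Broth microdilution in cation-adjusted Mueller-Hinton broth. Compounds were tested at […], with levofloxacin as reference and medium-only controls. Plates were incubated at 37 °C for 16-18 h. MIC was the lowest concentration with no visible growth; three independent determinations, each in duplicate.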

[2] = system: Acinetobacter baumannii; assay: Antibacterial activity against Acinetobacter baumannii BAA 1605 assessed as bacterial growth inhibition incubated for 16 to 18 hrs by CLSI based antibiotic susceptibility testing method; format: functional, organism-based; settings: time 16-18 hrs; outline: as §1
[3] = system: Mycolicibacterium fortuitum; assay: Antimycobacterial activity against Mycobacterium fortuitum ATCC 6841 assessed as bacterial growth inhibition incubated for 72 hrs by resazurin dye based broth microdilution method; format: functional, organism-based
Outline: (§2)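 Broth microdilution in Middlebrook 7H9 with 10% ADC-Tween-80 (0.2% glycerol, 0.05% Tween-80), inoculum ~10⁶ cfu/mL. Compounds came from 10 mg/mL DMSO stocks and were tested as two-fold serial dilutions at 37 °C, 7 days for M. tuberculosis H37Rv and 72 h for NTM. Growth was read visually with PrestoBlue resazurin dye; MIC was the lowest concentration preventing growth. Triplicate determinations, each in duplicate.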

[4] = system: Escherichia coli; assay: Antibacterial activity against Escherichia coli ATCC 25922 assessed as bacterial growth inhibition incubated for 16 to 18 hrs by CLSI based antibiotic susceptibility testing method; format: functional, organism-based; settings: time 16-18 hrs; outline: as §1
[5] = system: Staphylococcus aureus; assay: Antibacterial activity against methicillin/ceftriaxone/meropenem-resistant Staphylococcus aureus NRS10198 clinical isolate assessed as bacterial growth inhibition incubated for 16 to 18 hrs by CLSI based antibiotic susceptibility testing method; format: functional; settings: time 16-18 hrs; outline: as §1
[6] = system: Mycobacteroides abscessus; assay: Antimycobacterial activity against Mycobacterium abscessus ATCC 19977 assessed as bacterial growth inhibition incubated for 72 hrs by resazurin dye based broth microdilution method; format: functional, organism-based; outline: as §2
[7] = Cytotoxicity against African green monkey Vero cells by MTT assay; format: toxicity, cell-based; settings: chlorocebus sabaeus
Outline: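 Vero cells were seeded at ~10³ per well at 37 °C, 5% CO2. After 24 h, compounds were added at 5-100 mg/L for 72 h. […] was added for 4 h, formazan was dissolved in DMSO and read at 540 nm. CC50 was taken as the lowest concentration reducing viability by 50%; doxorubicin was the positive control; triplicate.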

[8] = system: Staphylococcus aureus; assay: Antibacterial activity against methicillin/ceftriaxone/meropenem-resistant Staphylococcus aureus NRS10192 clinical isolate assessed as bacterial growth inhibition incubated for 16 to 18 hrs by CLSI based antibiotic susceptibility testing method; format: functional; settings: time 16-18 hrs; outline: as §1
[9] = system: Mycobacterium tuberculosis; assay: Antimycobacterial activity against Mycobacterium tuberculosis H37Rv ATCC 27294 assessed as bacterial growth inhibition incubated for 7 days by resazurin dye based broth microdilution method; format: functional; settings: H37Rv ATCC 27294, 168 h, time 7 day; outline: as §2
[10] = system: Staphylococcus aureus; assay: Antibacterial activity against methicillin/ceftriaxone-resistant Staphylococcus aureus NRS10194 clinical isolate assessed as bacterial growth inhibition incubated for 16 to 18 hrs by CLSI based antibiotic susceptibility testing method; format: functional; settings: time 16-18 hrs; outline: as §1
[11] = system: Staphylococcus aureus; assay: Antibacterial activity against methicillin/ceftriaxone/meropenem-resistant Staphylococcus aureus NRS10186 clinical isolate assessed as bacterial growth inhibition incubated for 16 to 18 hrs by CLSI based antibiotic susceptibility testing method; format: functional; settings: time 16-18 hrs; outline: as §1
[12] = system: Staphylococcus aureus; assay: Antibacterial activity against methicillin/ceftriaxone/meropenem/vancomycin/teicoplanin-resistant Staphylococcus aureus VRS12 clinical isolate assessed as bacterial growth inhibition incubated for 16 to 18 hrs by CLSI based antibiotic susceptibility testing method; format: functional; settings: time 16-18 hrs; outline: as §1
[13] = system: Staphylococcus aureus; assay: Antibacterial activity against methicillin/ceftriaxone/meropenem-resistant Staphylococcus aureus NRS10193 clinical isolate assessed as bacterial growth inhibition incubated for 16 to 18 hrs by CLSI based antibiotic susceptibility testing method; format: functional; settings: time 16-18 hrs; outline: as §1
[14] = system: Staphylococcus aureus; assay: Antibacterial activity against methicillin/ceftriaxone/meropenem/vancomycin/teicoplanin-resistant Staphylococcus aureus VRS4 clinical isolate assessed as bacterial growth inhibition incubated for 16 to 18 hrs by CLSI based antibiotic susceptibility testing method; format: functional; settings: time 16-18 hrs; outline: as §1
[15] = system: Staphylococcus aureus; assay: Antibacterial activity against methicillin/ceftriaxone/meropenem/gentamycin/vancomycin/teicoplanin-resistant Staphylococcus aureus VRS1 clinical isolate assessed as bacterial growth inhibition incubated for 16 to 18 hrs by CLSI based antibiotic susceptibility testing method; format: functional; settings: time 16-18 hrs; outline: as §1
[16] = system: Staphylococcus aureus; assay: Antibacterial activity against methicillin/ceftriaxone/meropenem-resistant Staphylococcus aureus NRS10129 clinical isolate assessed as bacterial growth inhibition incubated for 16 to 18 hrs by CLSI based antibiotic susceptibility testing method; format: functional; settings: time 16-18 hrs; outline: as §1
[17] = system: Staphylococcus aureus; assay: Antibacterial activity against methicillin/ceftriaxone/meropenem-resistant Staphylococcus aureus NRS10191 clinical isolate assessed as bacterial growth inhibition incubated for 16 to 18 hrs by CLSI based antibiotic susceptibility testing method; format: functional; settings: time 16-18 hrs; outline: as §1
[18] = system: Staphylococcus aureus; assay: Antibacterial activity against methicillin-sensitive Staphylococcus aureus ATCC 29213 clinical isolate assessed as bacterial growth inhibition incubated for 16 to 18 hrs by CLSI based antibiotic susceptibility testing method; format: functional; settings: time 16-18 hrs; outline: as §1
[19] = system: Pseudomonas aeruginosa; assay: Antibacterial activity against Pseudomonas aeruginosa ATCC 27853 assessed as bacterial growth inhibition incubated for 16 to 18 hrs by CLSI based antibiotic susceptibility testing method; format: functional, organism-based; settings: time 16-18 hrs; outline: as §1
[20] = system: Staphylococcus aureus; assay: Antibacterial activity against methicillin/ceftriaxone/meropenem/gentamycin/linezolid-resistant Staphylococcus aureus NRS10100 clinical isolate assessed as bacterial growth inhibition incubated for 16 to 18 hrs by CLSI based antibiotic susceptibility testing method; format: functional; settings: time 16-18 hrs; outline: as §1
[21] = Selectivity index, ratio of CC50 for African green monkey Vero cells to MIC for Staphylococcus aureus ATCC 29213; format: toxicity, cell-based; settings: read-out: Selectivity Index
[22] = system: Mycobacteroides chelonae; assay: Antimycobacterial activity against Mycobacteroides chelonae ATCC 35752 assessed as bacterial growth inhibition incubated for 72 hrs by resazurin dye based broth microdilution method; format: functional, organism-based; outline: as §2
[23] = system: Staphylococcus aureus; assay: Antibacterial activity against methicillin/ceftriaxone/meropenem/gentamycin/linezolid-resistant Staphylococcus aureus NRS10119 clinical isolate assessed as bacterial growth inhibition incubated for 16 to 18 hrs by CLSI based antibiotic susceptibility testing method; format: functional; settings: time 16-18 hrs; outline: as §1
[24] = system: Klebsiella pneumoniae; assay: Antibacterial activity against Klebsiella pneumoniae BAA 1705 assessed as bacterial growth inhibition incubated for 16 to 18 hrs by CLSI based antibiotic susceptibility testing method; format: functional, organism-based; settings: time 16-18 hrs; outline: as §1

Compound | MIC [1] | growth inhibition (GI) [2] | growth inhibition (GI) [3] | growth inhibition (GI) [4] | MIC [5] | growth inhibition (GI) [6] | CC50 [7] | MIC [8] | MIC [9] | MIC [10] | MIC [11] | MIC [12] | MIC [13] | MIC [14] | MIC [15] | MIC [16] | MIC [17] | MIC [18] | MIC [20] | MIC [23] | other results
O=C1c2cccc3cccc(c23)C(=O)N1CCN1CCN(C(=S)Nc2ccccc2)CC1 | 2 µg/mL (≈ 4.5 µM) | inactive | inactive | inactive | 2 µg/mL (≈ 4.5 µM) | inactive | > 100 µg/mL | 2 µg/mL (≈ 4.5 µM) | > 64 µg/mL | 4 µg/mL (≈ 9 µM) | 4 µg/mL (≈ 9 µM) | 4 µg/mL (≈ 9 µM) | 2 µg/mL (≈ 4.5 µM) | 2 µg/mL (≈ 4.5 µM) | 4 µg/mL (≈ 9 µM) | 4 µg/mL (≈ 9 µM) | 2 µg/mL (≈ 4.5 µM) | 4 µg/mL (≈ 9 µM) | 4 µg/mL (≈ 9 µM) | 4 µg/mL (≈ 9 µM) | growth inhibition (GI) [19]: inactive; selectivity ratio [21]: > 50; growth inhibition (GI) [22]: inactive; growth inhibition (GI) [24]: inactive
O=C(CN1C(=O)c2cccc3cccc(c23)C1=O)N1CCC(NC(=S)NC2CCCCCC2)CC1 | 0.25 µg/mL (≈ 0.507 µM) | inactive | inactive | inactive | 0.25 µg/mL (≈ 0.507 µM) | inactive | > 100 µg/mL | 0.25 µg/mL (≈ 0.507 µM) | > 64 µg/mL | 0.25 µg/mL (≈ 0.507 µM) | 0.25 µg/mL (≈ 0.507 µM) | 0.25 µg/mL (≈ 0.507 µM) | 0.25 µg/mL (≈ 0.507 µM) | 0.25 µg/mL (≈ 0.507 µM) | 0.25 µg/mL (≈ 0.507 µM) | 0.25 µg/mL (≈ 0.507 µM) | 0.25 µg/mL (≈ 0.507 µM) | 0.25 µg/mL (≈ 0.507 µM) | 0.25 µg/mL (≈ 0.507 µM) | 0.25 µg/mL (≈ 0.507 µM) | growth inhibition (GI) [19]: inactive; selectivity ratio [21]: > 400; growth inhibition (GI) [22]: inactive; growth inhibition (GI) [24]: inactive
C[C@@H](O)[C@H]1C(=O)N2C(C(=O)O)=C(S[C@@H]3CN[C@H](C(=O)N(C)C)C3)[C@H](C)[C@H]12 [MEROPENEM] |  |  |  |  | 64 µg/mL (≈ 167 µM) |  |  | 4 µg/mL (≈ 10.4 µM) |  | 1 µg/mL (≈ 2.61 µM) | 4 µg/mL (≈ 10.4 µM) | 8 µg/mL (≈ 20.9 µM) | 64 µg/mL (≈ 167 µM) | 64 µg/mL (≈ 167 µM) | 64 µg/mL (≈ 167 µM) | 2 µg/mL (≈ 5.22 µM) | 64 µg/mL (≈ 167 µM) | 0.125 µg/mL (≈ 0.326 µM) | 32 µg/mL (≈ 83.4 µM) | 64 µg/mL (≈ 167 µM) | 
